# Measurements: ChEMBL document CHEMBL1671835, “Discovery of a Potent, S1P3-Sparing Benzothiazole Agonist of Sphingosine-1-Phosphate Receptor 1 (S1P1)” (ACS Med Chem Lett, 2011)
# The source made the active and inactive calls. No cut-off for these calls is given here.
# Experiments:
# [1] = target: T1, Sphingosine 1-phosphate receptor 1 (Homo sapiens, UniProt P21453); assay: Agonist activity at human S1P1 receptor expressed in human U2OS cells co-expressing eGFP assessed as receptor internalization after 1 hr relative to 1-(4-(6-benzylbenzofuran-2-yl)-3-fluorobenzyl)azetidine-3-carboxylic acid; type: functional, cell-based
# T1 sequence (P21453 whole entry, the tested form may be a part): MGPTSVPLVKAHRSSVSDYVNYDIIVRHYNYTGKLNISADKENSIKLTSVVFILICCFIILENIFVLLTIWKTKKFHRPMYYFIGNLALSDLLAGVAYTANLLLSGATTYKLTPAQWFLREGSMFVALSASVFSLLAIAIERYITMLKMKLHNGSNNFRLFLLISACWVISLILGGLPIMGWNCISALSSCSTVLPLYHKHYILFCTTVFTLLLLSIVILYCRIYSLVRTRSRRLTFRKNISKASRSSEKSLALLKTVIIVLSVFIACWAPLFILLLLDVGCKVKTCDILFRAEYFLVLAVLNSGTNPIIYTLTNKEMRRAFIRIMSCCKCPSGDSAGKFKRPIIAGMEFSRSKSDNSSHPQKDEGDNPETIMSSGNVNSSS
# How it was run: (§1)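 hS1P1-GFP fusion expressed in U2OS cells; agonism read as receptor internalization. Percent efficacy is relative to 1.00 μM reference agonist, and >top concentration is reported when activity stays under 10% of control. Each value is the mean of at least two determinations.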
# [2] = target: T2, Sphingosine 1-phosphate receptor 3 (Homo sapiens, UniProt Q99500); assay: Agonist activity at human S1P3 receptor expressed in CHO-K1 cells co-expressing Gq/i5 G-protein assessed as calcium mobilization by FLIPR assay relative to S1P; type: functional, cell-based
# T2 sequence (Q99500 whole entry): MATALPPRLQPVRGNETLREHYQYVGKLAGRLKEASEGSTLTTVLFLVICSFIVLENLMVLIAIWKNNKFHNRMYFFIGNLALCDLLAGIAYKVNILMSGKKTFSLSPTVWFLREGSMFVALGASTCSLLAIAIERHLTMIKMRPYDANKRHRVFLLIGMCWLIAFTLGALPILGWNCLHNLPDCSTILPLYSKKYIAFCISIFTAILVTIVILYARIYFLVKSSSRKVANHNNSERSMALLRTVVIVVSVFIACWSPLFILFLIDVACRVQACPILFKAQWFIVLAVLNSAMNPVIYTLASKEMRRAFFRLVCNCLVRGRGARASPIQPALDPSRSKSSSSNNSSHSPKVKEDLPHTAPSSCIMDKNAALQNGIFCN
# How it was run: (§2)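 hS1P3 and Gq/i5 co-transfected into CHO-K1 cells; agonism read as Ca2+ mobilization. Percent efficacy is relative to 0.200 μM S1P, and >top concentration is reported when activity stays under 10% of control. Each value is the mean of at least two determinations.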
# [3] = target: T2, Sphingosine 1-phosphate receptor 3; assay: Agonist activity at human S1P3 receptor expressed in CHO-K1 cells co-expressing Gq/i5 G-protein assessed as calcium mobilization by FLIPR assay; type: functional, cell-based; how it was run: as §2
# [4] = target: T1, Sphingosine 1-phosphate receptor 1; assay: Agonist activity at human S1P1 receptor expressed in human U2OS cells co-expressing eGFP assessed as receptor internalization after 1 hr; type: functional, cell-based; how it was run: as §1
# [5] = Clearance in Sprague-Dawley rat at 2 mg/kg, iv and 15 mg/kg, po; type: ADME, organism-based; conditions: in vivo
# How it was run: (§3)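 Female Sprague-Dawley rats, N = 3 per route: iv 2 mg/kg in DMSO; po 15 mg/kg in 20% captisol, pH 2. Clearance expressed also as percent of liver blood flow.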
# Rattus norvegicus [6] = assay: Cardiotoxicity in rat assessed as effect on heart rate at 30 mg/kg, po; type: toxicity, organism-based; design: dose 30 mg/kg, route oral; conditions: in vivo
# How it was run: (§4)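 Telemetered rats given oral doses; heart rate and mean arterial pressure monitored to set a no-effect level.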
# [7] = Mean residence time in Sprague-Dawley rat at 2 mg/kg, iv and 15 mg/kg, po; type: ADME, organism-based; conditions: in vivo; how it was run: as §3
# [8] = Half life in cynomolgus monkey at 4 mg/kg, iv and 10 mg/kg, po; type: ADME, organism-based, Macaca fascicularis; conditions: in vivo
# How it was run: (§5)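 Male cynomolgus monkeys, N = 3 per route: iv 4 mg/kg in 20% captisol, pH 4; po 10 mg/kg in 20% captisol with 1% pluronic F68 and 1% HPMC, pH 2. Clearance expressed also as percent of liver blood flow.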
# Rattus norvegicus [9] = assay: Immunosuppressive activity in delayed-type hypersensitivity Lewis rat model assessed as reduction of ovalbumin/complete Freund's adjuvant-induced ear swelling at 1 to 3 mg/kg, po qd for 10 days; type: functional, organism-based
# How it was run: (§6)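 Female Lewis rats dosed orally once daily for 10 days at 0.1–3.0 mg/kg in 20% captisol, pH 2 (N = 8/group; N = 4 at 3.0 mg/kg). On day 1 rats were immunized with ovalbumin plus complete Freund's adjuvant. One week later ovalbumin was injected intracutaneously into one ear. Ear-thickness change and blood lymphocytes measured 48 h after challenge; compared with vehicle by ANOVA/Dunnett's test.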
# [10] = Clearance in cynomolgus monkey at 4 mg/kg, iv and 10 mg/kg, po; type: ADME, organism-based, Macaca fascicularis; conditions: in vivo; how it was run: as §5
# Rattus norvegicus [11] = assay: Immunomodulatory activity in po dosed Lewis rat assessed as reduction of circulating lymphocytes count after 24 hrs; type: functional, organism-based
# How it was run: (§7)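 Female Lewis rats dosed orally at 0.3, 1.0 or 3.0 mg/kg in 20% captisol, pH 2, N = 5/group. Blood lymphocyte counts and plasma concentration taken 24 h postdose. Compared with vehicle by ANOVA/Dunnett's test, P < 0.05.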
# [12] = Volume of distribution at steady state in Sprague-Dawley rat at 2 mg/kg, iv and 15 mg/kg, po; type: ADME, organism-based; conditions: in vivo, read-out: Vdss; how it was run: as §3
# [13] = Fraction unbound in rat plasma at 5 ug/ml by ultracentrifugation analysis; type: ADME, cell-free
# How it was run: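 Plasma protein binding determined by ultracentrifugation at 5.0 μg/mL test compound.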
# [14] = AUC (0 to 24 hrs) in Sprague-Dawley rat at 100 mg/kg, po qd for 4 days; type: ADME, organism-based; design: time < 24 hr, dose 100 mg/kg, route oral; conditions: plasma
# [15] = Mean residence time in cynomolgus monkey at 4 mg/kg, iv and 10 mg/kg, po; type: ADME, organism-based, Macaca fascicularis; conditions: in vivo; how it was run: as §5
# [16] = Oral bioavailability in cynomolgus monkey at 10 mg/kg; type: ADME, organism-based, Macaca fascicularis; conditions: in vivo; how it was run: as §5
# [17] = Mutagenic activity in Salmonella Typhimurium by Ames test; type: toxicity; conditions: salmonella enterica subsp. enterica serovar typhimurium
# Rattus norvegicus [18] = assay: Liver blood flow in Sprague-Dawley rat at 2 mg/kg, iv and 15 mg/kg, po; type: ADME, organism-based; conditions: in vivo; how it was run: as §3
# [19] = Volume of distribution at steady state in cynomolgus monkey at 4 mg/kg, iv and 10 mg/kg, po; type: ADME, organism-based, Macaca fascicularis; conditions: in vivo, read-out: Vdss; how it was run: as §5
# Rattus norvegicus [20] = assay: Immunomodulatory activity in Lewis rat assessed as reduction of circulating lymphocytes count at 0.3 mg/kg, po after 24 hrs relative to control; type: functional; how it was run: as §7
# Rattus norvegicus [21] = assay: Immunosuppressive activity in delayed-type hypersensitivity Lewis rat model assessed as reduction of ovalbumin/complete Freund's adjuvant-induced ear swelling at 0.3 mg/kg, po qd for 10 days; type: functional, organism-based; design: dose 0.3 mg/kg; how it was run: as §6
# [22] = Oral bioavailability in Sprague-Dawley rat at 15 mg/kg; type: ADME, organism-based; conditions: in vivo; how it was run: as §3
# Rattus norvegicus [23] = assay: Immunomodulatory activity in Lewis rat assessed as reduction of circulating lymphocytes count at 1 mg/kg, po after 24 hrs relative to control; type: functional; design: scale not given: the % may be the effect or the level left; how it was run: as §7
# [24] = Inhibition of human cytochrome P450; type: ADME
# Rattus norvegicus [25] = assay: Cardiotoxicity in rat assessed as effect on mean arterial pressure at 30 mg/kg, po; type: toxicity, organism-based, Artery; design: dose 30 mg/kg, route oral; conditions: in vivo; how it was run: as §4
# Rattus norvegicus [26] = assay: Toxicity in Sprague-Dawley rat assessed as proconvulsive activity at 100 mg/kg, po qd for 4 days; type: organism-based; design: dose 100 mg/kg, route oral; conditions: in vivo, 96 h
# How it was run: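 Sprague-Dawley rats (N = 3) dosed orally at 100 mg/kg once daily for 4 days and observed for proconvulsive activity.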
# [27] = Cmax in Sprague-Dawley rat at 100 mg/kg, po qd for 4 days; type: ADME, organism-based; design: dose 100 mg/kg, route oral; conditions: in vivo
# Rattus norvegicus [28] = assay: Immunomodulatory activity in Lewis rat assessed as reduction of circulating lymphocytes count at 3 mg/kg, po after 24 hrs relative to control; type: functional; how it was run: as §7
# Cynomolgus monkey = assay: Liver blood flow in cynomolgus monkey at 4 mg/kg, iv and 10 mg/kg, po; type: ADME, organism-based, Macaca fascicularis; conditions: in vivo; how it was run: as §5
# [29] = Half life in Sprague-Dawley rat at 2 mg/kg, iv and 15 mg/kg, po; type: ADME, organism-based; conditions: in vivo; how it was run: as §3
smiles,measurement,setting,value
O=C(O)C1CN(Cc2ccc(-n3cc4ccc(Cc5ccccc5)cc4n3)c(F)c2)C1,Efficacy,[1],100%
same,Efficacy,[2],48%
same,EC50,[3],2710 nM
same,EC50,[4],1810 nM
O=C(O)C1CN(Cc2ccc(-c3nc4cc(Cc5ccccc5)ccc4o3)c(F)c2)C1,Efficacy,[1],105%
same,Efficacy,[2],77%
same,EC50,[3],354 nM
same,EC50,[4],325 nM
O=C(O)C1CN(Cc2ccc(-c3nc4cc(Cc5c(F)cccc5F)ccc4s3)c(F)c2)C1,Efficacy,[1],126%
same,EC50,[3],> 25000 nM
same,EC50,[4],126 nM
O=C(O)C1CN(Cc2ccc(-c3nc4cc(Cc5ccc(Cl)cc5)ccc4s3)c(F)c2)C1,Efficacy,[1],117%
same,EC50,[3],> 25000 nM
same,EC50,[4],159 nM
O=C(O)C1CN(Cc2ccc(-c3nc4cc(Cc5ccccc5F)ccc4s3)c(F)c2)C1,Efficacy,[1],115%
same,clearance,[5],5.5 mL/min/kg
same,Activity,Rattus norvegicus [6],Non-toxic
same,MRT,[7],10 h
same,Efficacy,[2],14%
same,EC50,[3],3470 nM
same,half-life,[8],35.2 h
same,Efficacy,Rattus norvegicus [9],Active
same,clearance,[10],8.33 mL/min/kg
same,Efficacy,Rattus norvegicus [11],Dose-dependent effect
same,Vd,[12],3.3 L/kg
same,fraction unbound at 5 ug/ml,[13],0.021
same,AUC at 24 h,[14],987 µg·h/mL
same,MRT,[15],3.3 h
same,bioavailability,[16],23%
same,Activity,[17],Non-toxic
same,LBF,Rattus norvegicus [18],10%
same,Vd,[19],1.6 L/kg
same,Efficacy,Rattus norvegicus [20],34%
same,Efficacy,Rattus norvegicus [21],Active
same,bioavailability,[22],68%
same,Activity,Rattus norvegicus [23],63%
same,inhibition (INH),[24],Not Active
same,Activity,Rattus norvegicus [25],Non-toxic
same,Activity,Rattus norvegicus [26],Non-toxic
same,Cmax,[27],49000 ng/mL
same,Efficacy,Rattus norvegicus [28],74%
same,LBF,Cynomolgus monkey,19%
same,half-life,[29],7.5 h
Cc1ccc(Cc2ccc3sc(-c4ccc(CN5CC(C(=O)O)C5)cc4F)nc3c2)cc1,Efficacy,[1],132%
same,Efficacy,[2],17%
same,EC50,[3],1800 nM
same,EC50,[4],77 nM
O=C(O)C1CN(Cc2ccc(-c3cc4ccc(Cc5ccccc5)cc4o3)c(F)c2)C1,Efficacy,[2],42%
same,EC50,[3],679 nM
same,EC50,[4],13 nM
O=C(O)C1CN(Cc2ccc(-c3nc4cc(Cc5ccc(F)c(F)c5)ccc4s3)c(F)c2)C1,Efficacy,[1],151%
same,Efficacy,[2],19%
same,EC50,[3],967 nM
same,EC50,[4],30 nM
O=C(O)C1CN(Cc2ccc(-c3nc4cc(Cc5cccc(Cl)c5)ccc4s3)c(F)c2)C1,Efficacy,[1],141%
same,Efficacy,[2],35%
same,EC50,[3],3880 nM
same,EC50,[4],49 nM
Cc1ccccc1Cc1ccc2sc(-c3ccc(CN4CC(C(=O)O)C4)cc3F)nc2c1,Efficacy,[1],118%
same,Efficacy,[2],40%
same,EC50,[3],2440 nM
same,EC50,[4],26 nM
same,Activity,Rattus norvegicus [23],63%
O=C(O)C1CN(Cc2ccc(-c3nc4cc(Cc5ccccc5)ccc4s3)c(F)c2)C1,Efficacy,[2],24%
same,EC50,[4],42 nM
O=C(O)C1CN(Cc2ccc(-c3nc4ccc(Cc5ccccc5)cc4o3)c(F)c2)C1,Efficacy,[1],108%
same,Efficacy,[2],87%
same,EC50,[3],542 nM
same,EC50,[4],94 nM
O=C(O)C1CN(Cc2ccc(-c3nc4cc(Cc5ccccc5Cl)ccc4s3)c(F)c2)C1,Efficacy,[1],121%
same,Efficacy,[2],41%
same,EC50,[3],4880 nM
same,EC50,[4],42 nM
same,Activity,Rattus norvegicus [23],63%
O=C(O)C1CN(Cc2ccc(-c3cc4cc(Cc5ccccc5)ccc4o3)c(F)c2)C1,Efficacy,[1],96%
same,Efficacy,[2],42%
same,EC50,[3],1730 nM
same,fraction unbound at 5 ug/ml,[13],0.015
O=C(O)C1CN(Cc2ccc(-c3cn4cc(Cc5ccccc5)ccc4n3)c(F)c2)C1,Efficacy,[1],115%
same,EC50,[3],> 25000 nM
same,EC50,[4],6720 nM
O=C(O)C1CN(Cc2ccc(-c3nc4ccc(Cc5ccccc5)cc4s3)c(F)c2)C1,Efficacy,[1],84%
same,Efficacy,[2],50%
O=C(O)C1CN(Cc2ccc(-c3cn4ccc(Cc5ccccc5)cc4n3)c(F)c2)C1,Efficacy,[1],110%
same,Efficacy,[2],50%
same,EC50,[3],6090 nM
same,EC50,[4],741 nM
O=C(O)C1CN(Cc2ccc(-c3nc4ccc(Cc5ccccc5)cc4[nH]3)c(F)c2)C1,EC50,[3],> 25000 nM
same,EC50,[4],> 6250 nM
O=C(O)C1CN(Cc2ccc(-c3nc4cc(Cc5ccc(F)cc5F)ccc4s3)c(F)c2)C1,Efficacy,[1],186%
same,Efficacy,[2],24%
same,EC50,[3],1200 nM
same,EC50,[4],42 nM
Cc1cccc(Cc2ccc3sc(-c4ccc(CN5CC(C(=O)O)C5)cc4F)nc3c2)c1,Efficacy,[1],92%
same,EC50,[3],> 2500 nM
same,EC50,[4],54 nM
O=C(O)C1CN(Cc2ccc(-c3nc4cc(Cc5ccc(F)cc5)ccc4s3)c(F)c2)C1,Efficacy,[1],129%
same,Efficacy,[2],37%
same,EC50,[3],1910 nM
same,EC50,[4],33 nM
O=C(O)C1CN(Cc2ccc(-n3cc4cc(Cc5ccccc5)ccc4n3)c(F)c2)C1,Efficacy,[1],53%
same,Efficacy,[2],43%
same,EC50,[3],1110 nM
same,EC50,[4],2890 nM
O=C(O)C1CN(Cc2ccc(-c3nc4cc(Cc5cccc(F)c5)ccc4s3)c(F)c2)C1,Efficacy,[1],138%
same,Efficacy,[2],22%
same,EC50,[3],687 nM
same,EC50,[4],21 nM
